Data set [1] deals with Heart. Nature of the data set: Drug concentration in female albino rat heart assessed as radioactivity per gram of tissue at 20 mg/kg administered as single dose via gastric gavage measured after 3 hrs by autoradiographic analysis. It counts as ADME, organism-based. The arrangement: dose 20 mg/kg, dosed compound name [14C]Sunitinib. Conditions: in vivo, po. In outline: (§1)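 Sprague Dawley albino rats, ca 7-8 weeks old, dosed once by gastric gavage with [14C]sunitinib L-malate (15 mg freebase/kg, 100 µCi/kg). One male and one female killed by CO2 at 3, 6, 24, 72 and 168 h. Carcasses frozen in solid CO2/hexane, embedded and cut into 30 µm sagittal sections, then freeze-dried. Radioactivity quantified by whole-body autoradiography against standards by regression, background subtracted.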

In data set [2] the test system is Heart. Nature of the data set: Drug concentration in female Lister Hooded pigmented rat heart assessed as radioactivity per gram of tissue at 20 mg/kg administered as single dose via gastric gavage measured after 24 hrs by autoradiographic analysis. Format: ADME, organism-based. The arrangement: dose 20 mg/kg, dosed compound name [14C]Sunitinib. As to conditions: in vivo, po. In outline: (§2)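 Lister Hooded (pigmented) rats, ca 7-8 weeks old, acclimated 7 days, given [14C]sunitinib L-malate by gastric gavage at 20 mg/kg (15 mg freebase/kg, 100 µCi/kg). One male and one female killed by CO2 at 24, 72, 168 and 336 h. Carcasses frozen in solid CO2/hexane and embedded in frozen cellulose. 30 µm sagittal cryosections were freeze-dried. Tissue radioactivity measured by quantitative whole-body autoradiography against calibration standards, with background subtracted.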

Data set [3] has as its system Stomach. Nature of the data set: Drug concentration in female Lister Hooded pigmented rat stomach assessed as radioactivity per gram of tissue at 20 mg/kg administered as single dose via gastric gavage measured after 24 hrs by autoradiographic analysis. It counts as ADME, organism-based. The arrangement: dose 20 mg/kg, dosed compound name [14C]Sunitinib. As to conditions: in vivo, po. In outline:
as §2

In another data set the test system is Spleen. Description: Drug concentration in female Lister Hooded pigmented rat spleen assessed as radioactivity per gram of tissue at 20 mg/kg administered as single dose via gastric gavage measured after 24 hrs by autoradiographic analysis. It counts as ADME, organism-based. The arrangement: dose 20 mg/kg, dosed compound name [14C]Sunitinib. Conditions: in vivo, po. The method in brief: as §2

Data set [4] can be described thus: Drug concentration in female albino rat bone marrow assessed as radioactivity per gram of tissue at 20 mg/kg administered as single dose via gastric gavage measured after 3 hrs by autoradiographic analysis. It counts as ADME, organism-based. The arrangement: dose 20 mg/kg, dosed compound name [14C]Sunitinib. As to conditions: in vivo, po. The method in brief:
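Sprague Dawley (albino) and Lister Hooded (pigmented) rats, ca 7-8 weeks old, 179-310 g, acclimated 7 days. Single gavage dose of [14C]sunitinib L-malate (15 mg freebase/kg, 100 µCi/kg). One male and one female killed by CO2 per time point: albino at 3, 6, 24, 72, 168 h; pigmented at 24, 72, 168, 336 h. Carcasses frozen in solid CO2/hexane, 30 µm sagittal sections freeze-dried. Tissue radioactivity read by quantitative whole-body autoradiography against regression of standards, mean background subtracted.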

Data set [5] can be described thus: Drug concentration in female Lister Hooded pigmented rat preputial gland assessed as radioactivity per gram of tissue at 20 mg/kg administered as single dose via gastric gavage measured after 24 hrs by autoradiographic analysis. It counts as ADME, organism-based. The arrangement: dose 20 mg/kg, dosed compound name [14C]Sunitinib. As to conditions: in vivo, po. In outline:
as §2

The subject of data set [6] is Heart. Description: Drug concentration in male albino rat heart assessed as radioactivity per gram of tissue at 20 mg/kg administered as single dose via gastric gavage measured after 3 hrs by autoradiographic analysis. It counts as ADME, organism-based. The arrangement: dose 20 mg/kg, dosed compound name [14C]Sunitinib. Conditions: in vivo, po.
For a further data set, the system named is Kidney. Nature of the data set: Drug concentration in male Lister Hooded pigmented rat kidney assessed as radioactivity per gram of tissue at 20 mg/kg administered as single dose via gastric gavage measured after 72 hrs by autoradiographic analysis. Format: ADME, organism-based. The arrangement: dose 20 mg/kg, dosed compound name [14C]Sunitinib. Conditions: in vivo, po.

A short description of data set [7]: Drug concentration in male albino rat bone marrow assessed as radioactivity per gram of tissue at 20 mg/kg administered as single dose via gastric gavage measured after 3 hrs by autoradiographic analysis. It counts as ADME, organism-based. Further details: dose 20 mg/kg, dosed compound name [14C]Sunitinib. As to conditions: in vivo, po.
Data set [8] can be described thus: Drug concentration in male Lister Hooded pigmented rat uveal tract assessed as radioactivity per gram of tissue at 20 mg/kg administered as single dose via gastric gavage measured after 24 hrs by autoradiographic analysis. Conditions: in vivo, po. Format: ADME, organism-based. Further details: dose 20 mg/kg, dosed compound name [14C]Sunitinib.
Data set [9] deals with Stomach. Nature of the data set: Drug concentration in female albino rat stomach assessed as radioactivity per gram of tissue at 20 mg/kg administered as single dose via gastric gavage measured after 3 hrs by autoradiographic analysis. It counts as ADME, organism-based. The arrangement: dose 20 mg/kg, dosed compound name [14C]Sunitinib. As to conditions: in vivo, po.
In another data set the test system is Cynomolgus monkey. Description: Terminal half life as total radioactivity in male cynomolgus monkey plasma at 6 mg/kg, po administered as single dose by LC/MS/MS analysis. The arrangement: dose 6 mg/kg, dosed compound name [14C]Sunitinib, route oral. Conditions: in vivo. It counts as ADME, organism-based, Macaca fascicularis.
For data set [10], the system named is Brain. Description: Drug concentration in male albino rat brain assessed as radioactivity per gram of tissue at 20 mg/kg administered as single dose via gastric gavage measured after 72 hrs by autoradiographic analysis. As to conditions: in vivo, po. The arrangement: dose 20 mg/kg, dosed compound name [14C]Sunitinib. It counts as ADME, organism-based.
The subject of data set [11] is Heart. Nature of the data set: Drug concentration in male Lister Hooded pigmented rat heart assessed as radioactivity per gram of tissue at 20 mg/kg administered as single dose via gastric gavage measured after 24 hrs by autoradiographic analysis. The arrangement: dose 20 mg/kg, dosed compound name [14C]Sunitinib. Format: ADME, organism-based. Conditions: in vivo, po.

The next data set relates to Large intestine. Description: Drug concentration in male albino rat large intestine assessed as radioactivity per gram of tissue at 20 mg/kg administered as single dose via gastric gavage measured after 72 hrs by autoradiographic analysis. Format: ADME, organism-based. Further details: dose 20 mg/kg, dosed compound name [14C]Sunitinib. As to conditions: in vivo, po.

The next data set deals with Blood. Description: Drug concentration in female albino rat blood assessed as radioactivity per gram of tissue at 20 mg/kg administered as single dose via gastric gavage measured after 3 hrs by autoradiographic analysis. Further details: dose 20 mg/kg, dosed compound name [14C]Sunitinib. Format: ADME, organism-based. Conditions: in vivo, po. In outline:
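Sprague Dawley (albino) rats, ca 7-8 weeks old, received a single gastric-gavage dose of [14C]sunitinib L-malate at 20 mg/kg (15 mg freebase/kg, 100 µCi/kg). One animal per sex killed by CO2 at 3, 6, 24, 72 and 168 h, then frozen in CO2/hexane. 30 µm sagittal sections were cut and freeze-dried. Radioactivity per gram quantified by whole-body autoradiography using regression against standards. LOQ 0.04–0.06 µg freebase equiv/g.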

Data set [12] in a line: Drug concentration in male albino rat pituitary gland assessed as radioactivity per gram of tissue at 20 mg/kg administered as single dose via gastric gavage measured after 168 hrs by autoradiographic analysis. The arrangement: dose 20 mg/kg, dosed compound name [14C]Sunitinib. Conditions: in vivo, po. It counts as ADME, organism-based.
Another data set concerns Pancreas. Description: Drug concentration in male albino rat pancreas assessed as radioactivity per gram of tissue at 20 mg/kg administered as single dose via gastric gavage measured after 6 hrs by autoradiographic analysis. It counts as ADME, organism-based. As to conditions: in vivo, po. The arrangement: dose 20 mg/kg, dosed compound name [14C]Sunitinib.
Another data set deals with Lung. Description: Drug concentration in female albino rat lung assessed as radioactivity per gram of tissue at 20 mg/kg administered as single dose via gastric gavage measured after 6 hrs by autoradiographic analysis. Format: ADME, organism-based. The arrangement: dose 20 mg/kg, dosed compound name [14C]Sunitinib. As to conditions: in vivo, po. The method in brief: as §1

The next data set concerns Spinal cord. Nature of the data set: Drug concentration in male albino rat spinal cord assessed as radioactivity per gram of tissue at 20 mg/kg administered as single dose via gastric gavage measured after 3 hrs by autoradiographic analysis. Format: ADME, organism-based. Further details: dose 20 mg/kg, dosed compound name [14C]Sunitinib. As to conditions: in vivo, po.

A further data set deals with Rattus norvegicus. Description: Apparent terminal half life as total radioactivity in female Sprague-Dawley rat plasma at 5 mg/kg, iv administered as single dose by LC/MS/MS analysis. Format: ADME, organism-based. Further details: dose 5 mg/kg, dosed compound name [14C]Sunitinib, route intravenous. As to conditions: in vivo. The method in brief: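 Single dose of [14C]sunitinib L-malate as free base, 50 µCi/kg. IV dose was 5 mg/kg by tail vein in 5 females. Oral dose was 15 mg/kg by gavage in 3 females and 3 males. Total radioactivity was by scintillation counting. […] Cmax was read from raw data, t½ by log-linear regression, AUC by linear trapezoidal rule.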

Data set [13] relates to Brain. Nature of the data set: Drug concentration in male albino rat brain assessed as radioactivity per gram of tissue at 20 mg/kg administered as single dose via gastric gavage measured after 6 hrs by autoradiographic analysis. The arrangement: dose 20 mg/kg, dosed compound name [14C]Sunitinib. It counts as ADME, organism-based. Conditions: in vivo, po.

Results on 1 molecule are retold here after ChEMBL document CHEMBL3525900, “Pharmacokinetics, distribution, and metabolism of [14C]sunitinib in rats, monkeys, and humans” (Drug Metab Dispos, 2012).

Consider `CCN(CC)CCNC(=O)c1c(C)[nH]c(/[14CH]=C2\C(=O)Nc3ccc(F)cc32)c1C.O=C(O)C[C@H](O)C(=O)O`, for which the Radiolabel recovery in the data set on Heart [1] was found to be 7.31 ugequiv; with Heart [2], 0.47 ugequiv; with Stomach [3], 0.64 ugequiv; in the data set on Spleen, 2.79 ugequiv; in data set [4], 10.64 ugequiv; in [5], 4.5 ugequiv. The Radiolabel recovery was 5.58 ugequiv in the data set with Heart [6]; 0.26 ugequiv in the data set on Kidney; 7.55 ugequiv in [7]; 18.79 ugequiv in data set [8]; 15.45 ugequiv in the data set on Stomach [9]; 0.07 ugequiv in the data set on Brain [10]. Also, the Radiolabel recovery stood at 0.43 ugequiv with Heart [11]; 0.08 ugequiv in the data set on Large intestine; 1.66 ugequiv in the data set on Blood; 0.76 ugequiv in data set [12]; 9.18 ugequiv in the data set on Pancreas; 16.19 ugequiv with Lung. Moreover, the Radiolabel recovery with Spinal cord is 0.19 ugequiv; with Brain [13] it was 0.34 ugequiv. For the same molecule, the “beta t1/2” value in the data set on Cynomolgus monkey is 222 h. Besides, the t1/2 lambda z in the data set on Rattus norvegicus came out at 10.3 h.
